Shown are actives, neighbours in structure and some others; about 1.9% of the full set was active somewhere.
PP5 inh: blocks human protein phosphatase 5 activity. hit rate 0.18% among 320,000. purified PP5c, OMFP substrate fluorescence. AID 1987. P53041. inhibition, % at 6.7 µM;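 active = inhibition above the campaign's mean inhibition across all tested compounds plus 3 SD, cut at about 9.5% in these data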;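 note: 0% = DMSO only and 100% = 100 µM cantharidin control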
Target sequence (P53041 whole entry, looked up): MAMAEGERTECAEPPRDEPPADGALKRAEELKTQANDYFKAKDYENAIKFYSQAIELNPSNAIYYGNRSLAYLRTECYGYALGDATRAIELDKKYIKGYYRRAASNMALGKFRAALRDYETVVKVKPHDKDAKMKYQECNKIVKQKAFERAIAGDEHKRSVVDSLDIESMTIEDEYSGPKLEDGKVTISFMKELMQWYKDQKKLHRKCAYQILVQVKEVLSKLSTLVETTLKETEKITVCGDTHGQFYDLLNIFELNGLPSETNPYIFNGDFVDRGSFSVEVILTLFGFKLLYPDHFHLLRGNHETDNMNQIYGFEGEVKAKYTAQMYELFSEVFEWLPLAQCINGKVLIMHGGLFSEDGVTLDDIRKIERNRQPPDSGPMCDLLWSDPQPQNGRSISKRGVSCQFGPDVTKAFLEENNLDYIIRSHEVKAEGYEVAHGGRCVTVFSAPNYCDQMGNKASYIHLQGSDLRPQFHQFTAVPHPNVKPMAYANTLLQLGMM
STEP inh: STEP (human) phosphatase inhibition; P54829; inhibition, % at 20 µM; AID 588621; hit rate 0.25% among 360,000; recombinant STEP, OMFP fluorogenic substrate, fluorescence;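 active = inhibition at 20 µM, scaled per plate between control wells, above about 37%, limit read from the data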;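 note: 0% = DMSO with enzyme and substrate and 100% = substrate only without enzyme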
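Assay system: isolated STEP enzyme. Buffer or medium: pH 6.0 Bis-Tris with DTT and Tween 20. Also added: fluorogenic phosphatase substrate OMFP at 25 µM final. Dosing: 20 µM, 1% DMSO. Timing: 20 min reaction, room temperature, in the dark. Measured by: fluorescence intensity, excitation 480 nm, emission 540 nm. Evaluation: normalized % inhibition.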
PP1 inh: PP1-alpha (human) inhibition in PP5 counter-screen; purified PP1alpha, OMFP fluorescence; hit rate 0.9% among 320,000; inhibition, % at 6.7 µM;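 active = inhibition above the mean inhibition of all tested compounds plus 3 SD, computed separately for each screening campaign, cut at about 15% in these data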
Scp-1 inhibitor: inhibitors of human Scp-1 phosphatase; Recombinant Scp1, phosphopeptide, malachite green phosphate absorbance; Q9GZU7; hit rate 0.88% among 340,000; inhibition, % at 20 µM;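 active = inhibition above about 50% at 20 µM, limit read from the data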;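 note: plate controls were DMSO wells with enzyme for no effect and wells lacking enzyme for full effect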
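Times: enzyme reaction 45 min at room temperature, colour 5 min, stabilisation 30 min. Material: SCP-1 catalytic fragment, aa 76-261. Medium: Acidic Tris acetate buffer with magnesium and detergent. Signal: colorimetric free-phosphate detection, absorbance 630 nm. Read-out basis: % inhibition of SCP-1 phosphate liberation. Reagent: Phosphorylated 17-residue peptide substrate.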
LMPTP block: LMPTP (human) inhibition; P24666; recombinant LMPTP-A, OMFP fluorogenic substrate, fluorescence intensity; inhibition, % at 20 µM; hit rate 0.22% among 360,000; AID 651560;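 active = compounds that cut the enzyme signal by at least half of the control window in the single-dose screen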;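 note: plate controls were DMSO wells with enzyme plus substrate for no effect and substrate without enzyme for full effect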
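material = LMPTP-A | quantity = 0.625 nM enzyme | reagent = OMFP substrate, 400 µM final | buffer or medium = Bis-Tris pH 6.0, DTT, detergent | detection = endpoint fluorescence intensity from OMFP dephosphorylation | dosing = single 20 µM dose | read-out basis = % inhibition relative to no-enzyme and uninhibited control wells | control set = no-enzyme and uninhibited controls | timing = 50 min at room temperature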
Active calls of the source: *; / = not tested or not shown.

SMILES	PP5 inh	STEP inh	PP1 inh	Scp-1 inhibitor	LMPTP block
CC(C)(c1ccccc1)c1ccc(OCC(O)CNC2CCN(Cc3ccccc3)CC2)cc1 (stereo not drawn)	1	1	16*	-1	2
CC1=C(C#N)C(=O)NC(=O)/C1=C\c1ccc(-c2cc(C)c(C)cc2[N+](=O)[O-])o1	/	5	/	78*	3
CC(C)c1nc(SCC(=O)Nc2ccc(C(=O)O)cc2)c2c3c(sc2n1)CCCC3	1	1	-5	17	53*
CC[n+]1c(/C=C/c2ccc(N(C)C)cc2)ccc2ccccc21	9	24	5	13	36
Cc1[nH]n(-c2ccccc2)c(=O)c1N=Nc1cccc([N+](=O)[O-])c1	0	1	-2	10	3
Cc1csc(=O)n1CC(=O)OCC(=O)Nc1cc(S(=O)(=O)N2CCOCC2)ccc1Cl	1	-2	-10	-8	-1
COC(=O)Cn1c(=NC(=O)c2cc(-c3cccs3)nc3ccccc23)sc2cc(S(N)(=O)=O)ccc21	3	-4	3	4	3
Cn1ccsc1=NC(=O)c1ccc([N+](=O)[O-])o1	3	36	2	65*	2
Cc1[nH][nH]c(=O)c1C(c1c(C)[nH][nH]c1=O)c1cn(Cc2cccc3ccccc23)c2ccccc12	3	2	16*	-9	7
c1ccc(-c2nc(NCCCn3ccnc3)c3ccccc3n2)cc1	2	1	1	14	57*
Cc1ccccc1OCC(=O)OCC(=O)N1CCCc2ccccc21	0	2	-1	-12	0
CCOC(=O)c1c(NC(=O)COC(=O)c2nccnc2N)sc(C(=O)N(C)C)c1C	-3	0	-5	-2	-1
Cc1cccc(C)c1NC(=O)CSCC(=O)O	3	-4	-3	-3	0
O=C(Nc1ccc2c(c1)CCC2)C1CCN(c2ncccn2)CC1	-1	-1	-3	3	-2
COc1cc(C(NC(C)=O)NC(C)=O)ccc1OCc1ccccc1	-1	4	-4	-1	-2
O=C(COC(=O)/C=C/c1ccccc1[N+](=O)[O-])Nc1ccc(OC(F)F)cc1	2	-1	1	-2	1
CN(C)c1ccc(C=c2c3ccccc3n3c2cc(-c2ccccc2)[n+]3C)cc1	/	11	/	10	89*
CC(C1SC(=S)NC1=O)C1SC(=S)NC1=O (stereo not drawn)	/	2	/	/	68*
COc1ccccc1Nc1c([N+](=O)[O-])cc(C)cc1[N+](=O)[O-]	4	5	-1	-5	3
CCOC(CNC(=O)c1ccc(CNC(=O)c2ccc(OC)c(OC)c2)cc1)OCC	-1	0	-1	0	-2
CCN1C(=O)/C(=C\c2ccc(-c3cccc(C(=O)OC)c3)o2)SC1=Nc1ccc(C(=O)O)cc1	-1	/	0	/	/
COC(=O)c1c(NC(=O)CN2C(=O)NC3(CCC(C)CC3)C2=O)sc2c1CCC2 (stereo not drawn)	0	-1	-3	20	3
Cc1ncc(CO)c(/C=N/NC(=O)c2ccc(Br)cc2)c1O	1	/	-2	/	/
O=C(N/N=C/c1cccs1)c1cnccn1	-1	-3	1	-5	-2
C(=C\c1nc(N2CCCC2)c2ccccc2n1)/c1ccccc1	3	2	3	18	85*
SMILES	PP5 inh	STEP inh	PP1 inh	Scp-1 inhibitor	LMPTP block
O=C(C1=C[C@H](c2ccc(Br)cc2)C[C@H](OCCCCO)O1)N1CCN(Cc2ccccc2)CC1	4	-1	1	7	-1
CCOC(=O)N1CCN(C(=O)COc2ccc(S(=O)(=O)NCC(C)C)cc2C)CC1	0	-2	1	7	0
Cc1ccc(NC(=O)C2CCC(=O)N2)cc1C (stereo not drawn)	2	0	-2	-10	-1
O=C(Nc1nnc(-c2ccccc2)o1)c1cc(Cl)sc1Cl	2	1	0	-8	1
O=C(O)c1cccc(-n2cccc2/C=C/[N+](=O)[O-])c1	-1	21	5	85*	5
Cn1cccc1CC(=O)N/N=C\c1c2ccccc2cc2ccccc12	0	2	16*	-4	3
Cc1cc(C2=NNC(=Nc3ccccc3)SC2)c(C)n1C	0	2	16*	0	0
Cc1noc(/C=C/c2ccco2)c1S(=O)(=O)N1CCC(C(=O)N2c3ccccc3CC2C)CC1 (stereo not drawn)	0	2	17*	-18	3
O=C(Nc1ccc(Nc2ccncc2)cc1)c1ccc(Nc2ccnc3ccc([N+](=O)[O-])cc23)cc1	/	85*	/	0	78*
CCOc1ccc(-c2cc(C(=O)NCCCn3ccnc3)c3ccccc3n2)cc1	-1	-2	3	-3	1
COc1cccc2oc3cc(C#Cc4ccccn4)ccc3c(=O)c12	-1	/	-4	59*	/
CS(=O)(=O)NCCSc1nnnn1-c1ccccc1	1	-1	-1	-5	-2
COc1ccc(S(=O)(=O)Nc2cccc(-c3ccc(N4CCCCCC4)nn3)c2)cc1OC	7	5	4	2	4
CN(C)c1ccc2cc(S(=O)(=O)O)cc(O)c2c1	/	11	/	67*	13
COc1ccc2nc(NC(=O)CN3C(=O)NC4(CCCC4)C3=O)sc2c1	-3	-1	-4	-1	0
CN(C)c1ccc(C=c2c3ccccc3n3c2cc(-c2ccc(Cl)cc2)[n+]3C)cc1	/	4	/	7	52*
C#CCOCCOCCOCCNc1nc(N2CCN(C(=O)[C@H](Cc3cc4ccccc4[nH]3)n3cc([C@@H](N)C(C)CC)nn3)CC2)nc(N2CCN(C(=O)[C@H](Cc3cc4ccccc4[nH]3)n3cc([C@@H](N)CC(C)C)nn3)CC2)n1 (stereo partly drawn)	1	/	19*	/	/
COCCNc1nc(NCc2cccc(OC)c2OC)c2sccc2n1	/	-2	/	/	62*
CN(C)C(=O)c1ccccc1Sc1cc(Cl)ccc1Cl	2	-3	-2	-5	-2
C=CCn1c2ccccc2c2nnc(SC(CC)C(=O)Nc3sc4c(c3C#N)CCCC4)nc21 (stereo not drawn)	2	2	0	3	3
CN(CC(=O)Nc1ncn[nH]1)S(=O)(=O)c1ccc(Cl)cc1	-1	0	0	-2	-1
CN1C(=O)S/C(=C/c2ccc(OCc3cccc(C(=O)O)c3)cc2)C1=O	0	2	4	52*	4
O=C(O)CCCCCNc1nc(-c2ccccc2)nc2ccccc12	2	1	-1	-5	59*
Cc1cc2nc3s/c(=C/c4ccc(-c5ccccc5C(=O)O)o4)c(=O)n3c2cc1C	2	24	3	98*	7
